Experiments:
[1] = molecular target: T1, Mineralocorticoid receptor (Rattus norvegicus) (UniProt P22199); experiment: Ratio of [3H]aldosterone binding with 8*10e-8 M aldosterone to [3H]aldosterone binding with 8*10e-8 M competitor at Mineralocorticoid receptor
T1 sequence (whole entry): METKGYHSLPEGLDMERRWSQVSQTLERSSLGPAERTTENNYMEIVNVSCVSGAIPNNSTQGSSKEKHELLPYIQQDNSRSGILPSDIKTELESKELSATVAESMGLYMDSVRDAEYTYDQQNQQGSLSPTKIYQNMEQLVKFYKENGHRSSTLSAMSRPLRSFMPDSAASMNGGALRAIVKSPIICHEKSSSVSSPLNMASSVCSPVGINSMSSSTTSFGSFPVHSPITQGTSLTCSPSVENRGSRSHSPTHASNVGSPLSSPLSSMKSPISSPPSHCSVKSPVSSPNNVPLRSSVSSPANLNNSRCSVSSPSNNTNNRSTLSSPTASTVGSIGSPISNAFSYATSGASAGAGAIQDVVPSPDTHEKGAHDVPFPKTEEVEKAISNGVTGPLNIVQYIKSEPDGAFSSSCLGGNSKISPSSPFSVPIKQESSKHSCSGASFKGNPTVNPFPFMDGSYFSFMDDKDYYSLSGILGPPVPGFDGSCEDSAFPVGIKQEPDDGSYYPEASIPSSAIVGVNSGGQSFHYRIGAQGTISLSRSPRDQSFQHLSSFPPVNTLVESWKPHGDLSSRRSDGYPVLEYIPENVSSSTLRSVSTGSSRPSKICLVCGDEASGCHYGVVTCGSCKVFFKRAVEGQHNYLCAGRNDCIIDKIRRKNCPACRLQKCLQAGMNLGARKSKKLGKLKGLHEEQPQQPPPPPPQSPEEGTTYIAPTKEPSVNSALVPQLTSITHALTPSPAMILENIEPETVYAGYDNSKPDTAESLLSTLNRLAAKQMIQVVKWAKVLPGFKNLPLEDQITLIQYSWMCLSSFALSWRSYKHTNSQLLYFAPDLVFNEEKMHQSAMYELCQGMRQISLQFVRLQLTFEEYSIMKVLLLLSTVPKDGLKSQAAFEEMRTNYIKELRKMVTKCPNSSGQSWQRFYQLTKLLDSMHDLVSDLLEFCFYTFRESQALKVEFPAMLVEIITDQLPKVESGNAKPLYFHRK
Procedure, shortened: (§1)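 Competition binding against [3H]aldosterone at the mineralocorticoid steroid-receptor complex. Each spirolactone competitor was tested at 8 × 10^-8 M, with unlabeled aldosterone at the same concentration as reference. Incubation ran 40 min at 25 °C. Labeled aldosterone still receptor-bound afterwards was measured, and binding affinity was expressed relative to aldosterone.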

[2] = molecular target: T1, Mineralocorticoid receptor (Rattus norvegicus); experiment: Displacement of [3H]aldosterone from mineralocorticoid receptor; procedure, shortened: as §1

Row | Relative binding affinity [1] | Binding [2] | Structure (SMILES)
1 | 0.24 | 32.2% | CC(=O)S[C@@H]1CC2=CC(=O)CC[C@]2(C)[C@H]2CC[C@@]3(C)[C@@H](CC[C@@]34CCC(=O)O4)[C@H]12
2 | 0.22 | 36% | C[C@]12CCC(=O)C=C1CC[C@@H]1[C@@H]2CC[C@@]2(C)[C@H]1CC[C@@]21CCC(=O)O1
3 | 0.12 | 66% | CC12CCC(=O)C=C1[C@H]1C[C@H]1C1C2CCC2(C)C1CCC21CCC(=O)O1 (some centres undefined)
4 | 0.25 | 31.7% | CC12CCC(=O)C=C1[C@@H]1C[C@@H]1C1C2CCC2(C)C1CCC21CCC(=O)O1 (some centres undefined)

The next lines start with the molecule.

Row | Structure (SMILES) | Relative binding affinity [1] | Binding [2]
5 | CC12C(=CC(=O)C3CC31)[C@H]1CC1C1C2CCC2(C)C1CCC21CCC(=O)O1 (some centres undefined) | 0.1 | 77.6%
6 | CC12C(=CC(=O)C3CC31)[C@@H]1C[C@@H]1C1C2CCC2(C)C1CCC21CCC(=O)O1 (some centres undefined) | 0.14 | 55%
7 | C[C@]12C=CC(=O)C=C1CCC1C2CC[C@@]2(C)C1CC[C@@]21CCC(=O)O1 (some centres undefined) | 0.15 | 53.5%
8 | C[C@]12CCC(=O)C=C1C=C[C@@H]1[C@@H]2CC[C@@]2(C)[C@H]1CC[C@@]21CCC(=O)O1 | 0.13 | 60%
9 | CC12C=CC(=O)C=C1[C@H]1CC1C1C2CCC2(C)C1CCC21CCC(=O)O1 (some centres undefined) | 0.1 | 77%
10 | CC12C=CC(=O)C=C1C=CC1C2CCC2(C)C1CCC21CCC(=O)O1 (centres undefined) | 0.1 | 76.6%
11 | CC12C=CC(=O)C=C1[C@H]1C[C@H]1C1C2CCC2(C)C1CCC21CCC(=O)O1 (some centres undefined) | 0.15 | 53%
12 | C[C@]12CCC(=O)C=C1CC[C@@H]1[C@@H]2[C@@H](O)C[C@]2(C=O)[C@@H](C(=O)CO)CC[C@@H]12 | 1 | 7.8%

— ChEMBL document CHEMBL1121702, “A structure-activity relationship study of spirolactones. Contribution of the cyclopropane ring to antimineralocorticoid activity” (J Med Chem, 1981)
